Most compounds without a hit are left out; they make up all but 2.3% or so of the library.
TRPC4 block: blocks the mouse TRPC4 cation channel. HEK293 TRPC4beta/mu-opioid, DAMGO-evoked Fluo4 calcium flux; hits give low values. Q9QUQ5. hit rate 0.39% among 300,000. AID 2247. B-score at 10 µM;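 active = B-score over 3 SD under the library average, no early fluorescence shift, positive overall ratio signal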
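test system = HEK293 cells with stable TRPC4beta plus mu-opioid receptor expression | detection = Fluo4 Ca2+ flux fluorescence | read-out = integrated fluorescence ratio relative to baseline, converted to per-well B score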
TRPC4 act: activators of mouse TRPC4 channel. Q9QUQ5. B-score at 10 µM. HEK293 TRPC4beta/mu-opioid, Fluo4 calcium fluorescence; hits give high values. hit rate 0.49% among 310,000;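 active = B-score above 5 SD of library B-scores, and initial fluorescence ratio not above library mean plus 5 SD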;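 also: positive B-score marks a calcium rise read as TRPC4 activation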
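Incubation: 45 min room-temperature Fluo4 loading, 110 s read / System: HEK293 cells stably co-expressing mouse TRPC4beta and mu-opioid receptor / Signal: Fluo4 fluorescence, kinetic / Control set: buffer (low) and maximal DAMGO (high) / Measure: integrated baseline-normalised fluorescence ratio, converted to per-well B score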
TRPC6 inh: mouse TRPC6 channel inhibition; Q61143; B-score at 10 µM; HEK293-TRPC6, membrane potential dye, ACh-evoked depolarization; hits give low values; hit rate 1.1% among 310,000; AID 2553;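 active = B-score under library mean minus 3 SD, initial fluorescence not abnormally high, positive integrated signal ratio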;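 also: B-score derived from integrated fluorescence ratio over the kinetic read; more negative B-score means stronger inhibition of depolarization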
TRPC6 activator: activates the mouse TRPC6 cation channel; Q61143; AID 2550; B-score at 10 µM; hit rate 0.13% among 310,000; HEK293-TRPC6 membrane potential dye fluorescence; hits give high values;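 active = B-score of the integrated fluorescence ratio above library mean plus 3 SD, and starting fluorescence ratio within library mean plus 5 SD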;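 also: higher score means more depolarization so channel activation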
TRPC4 potent: allosterically enhances the mouse TRPC4 cation channel; Q9QUQ5; HEK293 TRPC4beta/mu-opioid, DAMGO EC20, Fluo-4 Ca2+ flux; hits give high values; B-score at 10 µM; hit rate 0.42% among 310,000;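 active = B-score of calcium response area above 5 SD of library B-scores, with initial fluorescence ratio within 5 SD of library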;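 also: B-score of integrated fluorescence ratio over time as area under calcium response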
Starred values were filed as active, the others as inactive; i = inactive; ! = a repeat was not active.

SMILES	TRPC4 block	TRPC4 act	TRPC6 inh	TRPC6 activator	TRPC4 potent
CCCCOC(=O)c1ccc(NC(=S)NC(=O)c2ccco2)cc1	i	i	i	i	i
O=C(CCC1CCCN(C(=O)c2ccsc2)C1)N1CCN(c2ccccn2)CC1 (stereo not given)	i	i	i	i	i
COc1ccccc1NC(=O)NCC(c1ccco1)N1CCCCC1 (stereo not given)	i	i	i	i	i
COc1ccc(NC(=O)c2cccc(N3C(=O)C4CC=C(C)CC4C3=O)c2)c(OC)c1 (stereo not given)	-6*	i	i	i	i
O=C(CCCSc1nc2ccccc2[nH]1)NCc1ccccc1Cl	-8*	i	i	i	i
CCCn1ncc(CN2CCC(CO)(CC3CCCCO3)CC2)c1C (stereo not given)	i	i	i	i	i
CSCC(C)N1CCC(CO)(CCc2ccccc2)CC1 (stereo not given)	i	i	i	i	i
CC(/C=N/NC(=O)c1cnccn1)=C\c1ccco1	i	i	i	i	i
O=C(Nc1nnc(-c2ccc(F)cc2)o1)c1cc(Cl)sc1Cl	i	220*	i	i	i
CC1=NN(c2ccccc2)C(=O)/C1=C\C=C1\N(C)c2ccccc2C1(C)C	i	58*	i	i	i
Cc1ccc(N(C(=O)c2csnn2)C(C(=O)NC2CCCC2)c2ccccn2)c(C)c1 (stereo not given)	i	i	i	i	i
CCOC(=O)N1CCN(C(=O)c2ccc(Cn3c(=S)[nH]c4ccc(Br)cc4c3=O)cc2)CC1	i	i	i	i	i
Cc1ccc(NC(=O)CSCC(=O)Nc2ccccc2N2CCCCC2)cc1	i	i	i	i	i
NC(=O)Cn1nc(-c2ccccc2)nc1-c1ccccc1	i	i	i	i	i
Cc1cccc(C(=O)NCC(=O)OCCOc2ccccc2Cl)c1	i	i	i	i	i
CC(=O)c1cccc(NC(=O)CN(C)S(=O)(=O)c2cccc3nsnc23)c1	i	i	i	i	i
O=C(CCN1CCCCC1=O)NC1CCCN(Cc2ccc(Cl)cc2)C1 (stereo not given)	i	i	i	i	14*
C(C#CCCCCCCCCC[n+]1ccccc1)#CCCCCCCCCC[n+]1ccccc1	i	84*	i	i	i
CC(C)(C)c1ccccc1NC(=O)N1CCNC(=O)C1CC(=O)Nc1ccc(F)cc1 (stereo not given)	i	i	i	i	i
CCCn1c(=O)c2ccccc2n2c(SCCOc3ccc(C)cc3)nnc12	-6*	i	i	i	i
Cc1ccc(S(=O)(=O)Nc2cccc(C(=O)NCC(c3ccccc3)N(C)C)c2)cc1F (stereo not given)	-10*	66*	i	i	i
COc1ccc(CC(=O)NCC2CCCN(Cc3ccccc3Cl)C2)cc1 (stereo not given)	i	i	i	i	i
CC(C(=O)NCC1CCCCC1)N(C)CC(=O)Nc1ccc(N2CCOCC2)cc1 (stereo not given)	i	i	i	i	i
Cc1ccccc1OCCNc1cc(N2CCNCC2)ccc1[N+](=O)[O-]	i	i	-7.9*	i	14*
CN(C)CC(CCC(CN(C)C)C(O)(c1ccccc1)c1ccccc1)C(O)(c1ccccc1)c1ccccc1 (stereo not given)	-8*	i	i	i	i
SMILES	TRPC4 block	TRPC4 act	TRPC6 inh	TRPC6 activator	TRPC4 potent
Cc1cc(OCCCCCN2CCCC2)ccc1Cl	i	i	i	i	i
Cc1ccc(NC(=O)CCC(=O)N/N=C/c2cccs2)cc1	i	i	i	i	i
COc1cccc(CC2(CO)CCCN(Cc3ccc(-c4ccco4)cc3)C2)c1 (stereo not given)	i	i	i	i	i
CCOC(=O)C1(CC2CC2)CCN(Cc2ccc3cccc(F)c3n2)CC1	-8*	45*	i	i	i
CCc1nc2ccccc2n1Cc1ccccc1OC	-5*	i	i	i	i
CN1CCN(NC(=O)c2cccc(C(F)(F)F)c2)CC1	i	53*	i	i	i
OC(CNC1CCCc2ccccc21)COc1ccc2ccccc2c1 (stereo not given)	i	101*	i	i	i
Cc1cc(C)c(S(=O)(=O)Nc2nnc(C3CCCCC3)s2)c(C)c1	i	i	i	i	i
O=C(NCCc1ccccn1)C(F)(F)C(F)(F)C(F)(F)C(F)(F)C(F)(F)C(F)F	i	128*	i	i	i
CCCCc1ccc(NC(=S)NCCN2CCOCC2)cc1	i	i	i	i	i
S=c1[nH]nc(-c2ccccc2)n1Cc1ccccc1	i	i	i	i	i
CCc1ccc(NC(=S)N2CCCCCCC2)cc1	i	i	i	i	i
CCn1c(=O)[nH]c(=O)c2c(N)c(C(=O)c3cc(F)ccc3F)sc21	i	i	i	i	10*
COc1ccc(CC(=O)NCCS(=O)(=O)N2CCN(c3ccccc3)CC2)cc1OC	i	i	i	i	i
c1ccc(Nc2nc(Nc3ccccc3)nc(N3CCNCC3)n2)cc1	i	146*	i	i	i
CN(C)C(CNC(=O)c1cnc(Cl)c(Cl)c1)c1ccccc1 (stereo not given)	i	223*	i	i	i
C=CCc1ccccc1OCC(O)CN1CCN(Cc2ccc3c(c2)OCO3)CC1 (stereo not given)	-7*!	i	i	i	i
O=C(NNC(=S)NC(=O)c1ccco1)c1ccc(F)cc1	i	67*	i	i	i
Cc1cc(C)c2c(=O)n(CC(=O)NCCCN3CCOCC3)sc2n1	i	i	i	i	i
O=C1C=C(O)CC(c2ccc(Cl)c(Cl)c2)C1 (stereo not given)	i	i	i	i	11*
CCCCn1c2ccccc2c2nnc(SCCN3CCCCC3)nc21	-7*	i	i	i	i
Cc1cc(C)c(S(=O)(=O)c2ccccc2C)c(OCC(C)(C)C)n1	-6*	i	i	i	i
COC(=O)C1=C(C)N(Cc2ccccc2)C(=S)N[C@H]1c1cccc(F)c1	-5*	i	i	i	i
COc1ccc(C(=O)c2no[n+]([O-])c2C(=O)c2ccc(OC)cc2)cc1	i	i	i	i	53*
O=S(=O)(c1ccccc1)c1nc(-c2cccc(Cl)c2)oc1N1CCOCC1	i	i	i	i	10*
Cc1ccccc1-c1nc(CN2CCC(C(=O)NCc3ccco3)CC2)c(C)o1	i	i	i	i	i
Cc1ccc(NC(=O)C2CCN(S(=O)(=O)c3c(C)noc3C)CC2)cc1C	i	i	i	i	i

Source: PubChem (Johns Hopkins Ion Channel Center)
